Laboratory results from ChEMBL document CHEMBL1795235, “Quercetin diacylglycoside analogues showing dual inhibition of DNA gyrase and topoisomerase IV as novel antibacterial agents” (J Med Chem, 2011).
Values after ≈ are worked out from the molar mass of the structure shown.

Legend:
[1] = tested on: Escherichia coli; experiment: Antibacterial activity against Escherichia coli K-12 after 24 hrs by microdilution method; type: functional; conditions: K-12, 24 h
How it was run: (§1)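 Broth microdilution in Mueller-Hinton broth with 0.85% NaCl, inoculum about 10^5 CFU per 100 μL. Compounds diluted from 25.6 mg/mL stocks in water to 2-fold series, final 0.062–128 μg/mL. […] Three independent determinations.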

[2] = tested on: Enterococcus; experiment: Antibacterial activity against vancomycin resistant Enterococcus FN-1 after 24 hrs by microdilution method; type: functional; conditions: FN-1, 24 h
How it was run: (§2)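 Broth microdilution in Mueller-Hinton broth with 0.85% NaCl, inoculum about 10^5 CFU per 100 μL. Compounds were diluted in water from 25.6 mg/mL stocks to final 2-fold series of 0.062–128 μg/mL. Plates were incubated 24 h at 35 °C. MIC was the lowest concentration at which all triplicate wells were clear, from three independent determinations.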

[3] = tested on: Staphylococcus aureus; experiment: Antibacterial activity against methicillin-susceptible Staphylococcus aureus 209P after 24 hrs by microdilution method; type: functional; how it was run: as §2
[4] = Inhibition of Escherichia coli DNA gyrase assessed as inhibition of pBR322 supercoiling by densitometry
How it was run: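 One unit of E. coli gyrase with 0.5 μg relaxed pBR322 DNA, 37 °C, 30 min. Stopped with sucrose/EDTA dye, run on 1.0% agarose in TAE. IC50 from densitometry via log-interpolation equation.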

[5] = tested on: Staphylococcus aureus; experiment: Antibacterial activity against methicillin-resistant Staphylococcus aureus OM584 after 24 hrs by microdilution method; type: functional; conditions: OM584, 24 h; how it was run: as §2
[6] = tested on: Staphylococcus aureus; experiment: Antibacterial activity against methicillin-resistant Staphylococcus aureus COL after 24 hrs by microdilution method; type: functional; how it was run: as §2
[7] = tested on: Streptococcus pneumoniae; experiment: Antibacterial activity against Streptococcus pneumoniae R6 after 24 hrs by microdilution method; type: functional; conditions: R6, 24 h; how it was run: as §1
[8] = Inhibition of Escherichia coli DNA topoisomerase 4 subunit ParC/DNA topoisomerase 4 subunit ParE-mediated decatenation of kDNA by densitometry
How it was run: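 Purchased E. coli topoIV kit enzyme, one unit with 200 ng kDNA, 37 °C, 30 min. Buffer: 50 mM HEPES-KOH pH 7.6, 5 mM magnesium acetate, 100 mM potassium glutamate, 10 mM DTT, 1 mM ATP, 40% glycerol. Gel on 1.0% agarose in TAE. IC50 of decatenation from densitometry by interpolation equation, at least three determinations.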

[9] = tested on: Staphylococcus aureus; experiment: Antibacterial activity against vancomycin-intermediate Staphylococcus aureus Mu50 after 24 hrs by microdilution method; type: functional; conditions: Mu50, 24 h; how it was run: as §2
[10] = tested on: Staphylococcus aureus; experiment: Antibacterial activity against methicillin-resistant Staphylococcus aureus OM481 after 24 hrs by microdilution method; type: functional; conditions: OM481, 24 h; how it was run: as §2
[11] = tested on: Pseudomonas aeruginosa; experiment: Antibacterial activity against Pseudomonas aeruginosa PAO1 after 24 hrs by microdilution method; type: functional; conditions: PAO1, 24 h; how it was run: as §1
[12] = Inhibition of Staphylococcus aureus DNA Topoisomerase 4-mediated decatenation of kDNA after 30 mins by densitometry
How it was run: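 Purchased S. aureus topoIV, one unit with 200 ng kDNA, 37 °C, 30 min. Products resolved on 1.0% agarose in TAE. IC50 of decatenation from densitometry by interpolation equation, at least three determinations.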

[13] = tested on: Staphylococcus aureus; experiment: Antibacterial activity against methicillin-resistant Staphylococcus aureus N315 after 24 hrs by microdilution method; type: functional; conditions: N315, 24 h; how it was run: as §2
[14] = tested on: Enterococcus; experiment: Antibacterial activity against vancomycin resistant Enterococcus NCTC 12201 after 24 hrs by microdilution method; type: functional; conditions: NCTC 12201, 24 h; how it was run: as §2

Structure (SMILES) | MIC [1] [µg/mL] | MIC [2] [µg/mL] | MIC [3] [µg/mL] | IC50 [4] [nM] | MIC [5] [µg/mL] | MIC [6] [µg/mL] | MIC [7] [µg/mL] | IC50 [8] [nM] | MIC [9] [µg/mL] | MIC [10] [µg/mL] | MIC [11] [µg/mL] | IC50 [12] [nM] | MIC [13] [µg/mL] | MIC [14] [µg/mL]
O=C(CCc1ccc(O)cc1)OC[C@H]1O[C@@H](Oc2c(-c3ccc(O)c(O)c3)oc3cc(O)cc(O)c3c2=O)[C@H](OC(=O)CCc2ccc(O)cc2)[C@@H](O)[C@H]1O | > 128 | 4 (≈ 5.26 µM) | 2 (≈ 2.63 µM) | 2390 | 1 (≈ 1.31 µM) | 4 (≈ 5.26 µM) | 4 (≈ 5.26 µM) | 10900 | 2 (≈ 2.63 µM) | 1 (≈ 1.31 µM) | > 128 | 1590 | 2 (≈ 2.63 µM) | 4 (≈ 5.26 µM)
Cc1ccc(CCC(=O)OC[C@H]2O[C@@H](Oc3c(-c4ccc(O)c(O)c4)oc4cc(O)cc(O)c4c3=O)[C@H](O)[C@@H](O)[C@H]2O)cc1 | > 128 | 32 (≈ 52.4 µM) | 16 (≈ 26.2 µM) | 1790 | 16 (≈ 26.2 µM) | 32 (≈ 52.4 µM) | 32 (≈ 52.4 µM) | 12000 | 16 (≈ 26.2 µM) | 16 (≈ 26.2 µM) | > 128 | 2570 | 16 (≈ 26.2 µM) | 32 (≈ 52.4 µM)
O=C(CCc1ccc(F)cc1)OC[C@H]1O[C@@H](Oc2c(-c3ccc(O)c(O)c3)oc3cc(O)cc(O)c3c2=O)[C@H](O)[C@@H](O)[C@H]1O | > 128 | 16 (≈ 26 µM) | 16 (≈ 26 µM) | 1400 | 16 (≈ 26 µM) | 32 (≈ 52.1 µM) | 32 (≈ 52.1 µM) | 11500 | 32 (≈ 52.1 µM) | 16 (≈ 26 µM) | > 128 | 2990 | 16 (≈ 26 µM) | 16 (≈ 26 µM)
O=C(CCCc1ccc(F)cc1)OC[C@H]1O[C@@H](Oc2c(-c3ccc(O)c(O)c3)oc3cc(O)cc(O)c3c2=O)[C@H](OC(=O)CCCc2ccc(F)cc2)[C@@H](O)[C@H]1O | > 128 | 8 (≈ 10.1 µM) | 4 (≈ 5.05 µM) | 2980 | 2 (≈ 2.52 µM) | 16 (≈ 20.2 µM) | 4 (≈ 5.05 µM) | 10700 | 4 (≈ 5.05 µM) | 2 (≈ 2.52 µM) | > 128 | 2940 | 4 (≈ 5.05 µM) | 8 (≈ 10.1 µM)
CCOc1ccc(CCC(=O)OC[C@H]2O[C@@H](Oc3c(-c4ccc(O)c(O)c4)oc4cc(O)cc(O)c4c3=O)[C@H](OC(=O)CCc3ccc(OCC)cc3)[C@@H](O)[C@H]2O)cc1 | > 128 | 16 (≈ 19.6 µM) | 8 (≈ 9.79 µM) | 5390 | 4 (≈ 4.9 µM) | 8 (≈ 9.79 µM) | 8 (≈ 9.79 µM) | > 12000 | 8 (≈ 9.79 µM) | 4 (≈ 4.9 µM) | > 128 | 2990 | 2 (≈ 2.45 µM) | 16 (≈ 19.6 µM)
CCOc1ccc(C(=O)OC[C@H]2O[C@@H](Oc3c(-c4ccc(O)c(O)c4)oc4cc(O)cc(O)c4c3=O)[C@H](OC(=O)c3ccc(OCC)cc3)[C@@H](O)[C@H]2O)cc1 | > 128 | 8 (≈ 10.5 µM) | 4 (≈ 5.26 µM) | 430 | 4 (≈ 5.26 µM) | 16 (≈ 21 µM) | 4 (≈ 5.26 µM) | 11300 | 4 (≈ 5.26 µM) | 4 (≈ 5.26 µM) | > 128 | 1780 | 8 (≈ 10.5 µM) | 8 (≈ 10.5 µM)
O=c1c(O[C@@H]2O[C@H](CO)[C@H](O)[C@H](O)[C@H]2O)c(-c2ccc(O)c(O)c2)oc2cc(O[C@@H]3O[C@H](CO)[C@H](O)[C@H](O)[C@H]3O)cc(O)c12 | 32 (≈ 51.1 µM) | > 128 | > 128 | 260 | > 128 | > 128 | > 128 | 5340 | > 128 | > 128 | 32 (≈ 51.1 µM) | 200 | > 128 | > 128
CCCc1ccc(C(=O)OC[C@H]2O[C@@H](Oc3c(-c4ccc(O)c(O)c4)oc4cc(O)cc(O)c4c3=O)[C@H](OC(=O)c3ccc(CCC)cc3)[C@@H](O)[C@H]2O)cc1 | > 128 | 8 (≈ 10.6 µM) | 2 (≈ 2.64 µM) | 770 | 4 (≈ 5.29 µM) | 16 (≈ 21.1 µM) | 2 (≈ 2.64 µM) | 10900 | 4 (≈ 5.29 µM) | 4 (≈ 5.29 µM) | > 128 | 1930 | 2 (≈ 2.64 µM) | 4 (≈ 5.29 µM)
